According to ChEMBL document CHEMBL1139546, “Radiosynthesis and evaluation of [11C]-(+)-4-propyl-3,4,4a,5,6,10b-hexahydro-2H-naphtho[1,2-b][1,4]oxazin-9-ol as a potential radiotracer for in vivo imaging of the dopamine D2 high-affinity state with positron emission tomography” (2005):

Tests used:
Rattus norvegicus [1] = experiment: Effect on compound specific binding to rat brain upon pre-treatment with 2 mg/kg reserpine; format: functional
Outline: (§1)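 Male Sprague-Dawley rats, four groups of five: reserpine (2 mg/kg sc) 24 h before tracer then AMPT (250 mg/kg ip) 1 h before; reserpine then saline; saline then AMPT; saline twice as controls. Tracer given iv via tail vein. Killed 60 min post-injection. Striatal and cerebellar %ID/g counted. Specific binding ratio = (striatum − cerebellum)/cerebellum.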

Rattus norvegicus [2] = experiment: Effect on compound specific binding to rat brain upon pre-treatment with 2 mg/kg reserpine and 250 mg/kg AMPT; format: functional; outline: as §1
Rattus norvegicus [3] = experiment: Effect on compound specific binding to dopamine release in rat brain upon pre-treatment with 1 mg/kg amphetamine; format: functional
Outline: (§2)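 Male Sprague-Dawley rats (230-280 g), groups of 4-5, given the challenge agent in saline (1 mL/kg, iv unless otherwise stated) 25-30 min before tail-vein [11C] tracer, 25-30 MBq (1-2 nmol) in buffered saline. A saline control group was run each time. Killed 60 min post-injection. Striatum and cerebellum counted by gamma counter. Specific binding = (%ID/g striatum − %ID/g cerebellum)/%ID/g cerebellum.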

Rattus norvegicus [4] = experiment: Effect on compound specific binding to dopamine release in rat brain upon pre-treatment with 2 mg/kg amphetamine; format: functional; outline: as §2
Rattus norvegicus [5] = experiment: Effect on compound specific binding to dopamine release in rat brain upon pre-treatment with 4 mg/kg amphetamine; format: functional; outline: as §2
Rattus norvegicus [6] = experiment: Effect on compound specific binding to dopamine release in rat brain upon pre-treatment with 0.1 mg/kg amphetamine; format: functional; outline: as §2
Rattus norvegicus [7] = experiment: Effect on compound specific binding to dopamine release in rat brain upon pre-treatment with 0.5 mg/kg amphetamine; format: functional; outline: as §2
Rattus norvegicus [8] = experiment: Effect on compound specific binding to dopamine release in rat brain upon pre-treatment with 0.25 mg/kg amphetamine; format: functional; outline: as §2
[9] = Percent change in rat brain dopamine D2/sigma receptor binding after in rat brain after 1 mg/kg haloperidol treatment; format: functional; outline: as §2
[10] = Percent change in rat brain dopamine D2/sigma receptor binding after in rat brain after 0.2 mg/kg haloperidol treatment; format: functional; outline: as §2
[11] = target: D(1A) dopamine receptor (Rattus norvegicus) (UniProt P18901); details: Brain, at 1 mg/kg
D(1A) dopamine receptor (Rattus norvegicus), sequence (P18901 whole entry): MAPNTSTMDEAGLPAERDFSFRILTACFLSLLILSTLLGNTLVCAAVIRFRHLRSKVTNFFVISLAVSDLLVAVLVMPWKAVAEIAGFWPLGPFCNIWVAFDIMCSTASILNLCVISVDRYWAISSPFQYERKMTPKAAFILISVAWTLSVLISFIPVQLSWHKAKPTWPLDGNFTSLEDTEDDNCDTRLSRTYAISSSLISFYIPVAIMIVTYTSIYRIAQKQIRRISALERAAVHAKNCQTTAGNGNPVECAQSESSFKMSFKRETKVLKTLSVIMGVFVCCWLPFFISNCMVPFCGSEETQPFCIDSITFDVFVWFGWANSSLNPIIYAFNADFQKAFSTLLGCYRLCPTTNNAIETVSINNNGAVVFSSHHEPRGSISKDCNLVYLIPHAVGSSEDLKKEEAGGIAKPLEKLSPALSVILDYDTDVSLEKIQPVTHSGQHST

[12] = target: Sodium-dependent dopamine transporter (Rattus norvegicus) (UniProt P23977); details: Brain, at 1 mg/kg
Sodium-dependent dopamine transporter (Rattus norvegicus), sequence (P23977 whole entry): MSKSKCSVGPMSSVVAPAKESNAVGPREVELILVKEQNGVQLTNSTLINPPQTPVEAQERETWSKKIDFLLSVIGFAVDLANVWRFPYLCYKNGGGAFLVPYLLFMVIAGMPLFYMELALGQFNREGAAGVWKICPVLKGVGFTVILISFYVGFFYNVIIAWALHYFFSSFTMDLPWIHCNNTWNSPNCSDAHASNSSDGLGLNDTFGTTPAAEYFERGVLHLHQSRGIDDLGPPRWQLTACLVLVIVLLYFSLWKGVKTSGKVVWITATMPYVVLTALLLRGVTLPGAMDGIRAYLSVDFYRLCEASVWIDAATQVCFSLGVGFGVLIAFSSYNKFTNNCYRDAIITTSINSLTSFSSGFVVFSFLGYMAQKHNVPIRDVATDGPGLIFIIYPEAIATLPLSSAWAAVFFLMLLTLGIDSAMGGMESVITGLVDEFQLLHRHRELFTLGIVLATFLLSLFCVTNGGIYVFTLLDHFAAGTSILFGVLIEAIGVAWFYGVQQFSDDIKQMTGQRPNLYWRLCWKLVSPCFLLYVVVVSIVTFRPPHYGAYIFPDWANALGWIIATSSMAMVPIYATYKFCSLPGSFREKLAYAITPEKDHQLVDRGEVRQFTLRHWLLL

[13] = target: Sodium-dependent dopamine transporter (Rattus norvegicus) (UniProt P23977); details: Brain, at 2 mg/kg
[14] = target: Sodium-dependent dopamine transporter (Rattus norvegicus) (UniProt P23977); details: Brain, at 5 mg/kg
[15] = target: Tyrosine 3-monooxygenase (Rattus norvegicus) (UniProt P04177); details: Brain, at 250 mg/kg
Tyrosine 3-monooxygenase (Rattus norvegicus), sequence (P04177 whole entry): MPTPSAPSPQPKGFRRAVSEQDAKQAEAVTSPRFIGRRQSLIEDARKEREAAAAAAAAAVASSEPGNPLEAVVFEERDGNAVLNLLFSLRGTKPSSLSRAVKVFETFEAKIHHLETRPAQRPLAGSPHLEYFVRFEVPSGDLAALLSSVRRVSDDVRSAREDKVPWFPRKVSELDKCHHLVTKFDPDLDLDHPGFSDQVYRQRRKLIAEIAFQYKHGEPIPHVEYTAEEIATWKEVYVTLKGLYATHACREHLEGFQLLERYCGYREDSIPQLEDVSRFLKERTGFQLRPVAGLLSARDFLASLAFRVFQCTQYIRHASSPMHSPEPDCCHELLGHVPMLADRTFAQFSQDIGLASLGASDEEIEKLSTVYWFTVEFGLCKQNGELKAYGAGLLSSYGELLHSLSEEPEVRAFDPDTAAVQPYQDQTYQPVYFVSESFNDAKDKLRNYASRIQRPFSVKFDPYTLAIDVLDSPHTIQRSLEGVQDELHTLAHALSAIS

[16] = target: Sodium-dependent dopamine transporter (Rattus norvegicus) (UniProt P23977); details: Brain, at 10 mg/kg
[17] = target: Sodium-dependent dopamine transporter (Rattus norvegicus) (UniProt P23977); details: Brain, at 0.5 mg/kg
[18] = target: Sigma non-opioid intracellular receptor 1 (Rattus norvegicus) (UniProt Q9R0C9); details: Brain, at 1 mg/kg
Sigma non-opioid intracellular receptor 1 (Rattus norvegicus), sequence (Q9R0C9 whole entry): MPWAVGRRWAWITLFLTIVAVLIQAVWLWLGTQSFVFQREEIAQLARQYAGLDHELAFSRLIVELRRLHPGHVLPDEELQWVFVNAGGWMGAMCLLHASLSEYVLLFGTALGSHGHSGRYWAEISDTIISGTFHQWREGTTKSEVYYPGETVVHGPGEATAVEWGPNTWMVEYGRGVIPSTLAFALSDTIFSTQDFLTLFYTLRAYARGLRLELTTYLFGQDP

[19] = target: T1, Alpha-2A adrenergic receptor (Rattus norvegicus) (UniProt P22909); details: Brain, at 2 mg/kg
T1 sequence (whole entry): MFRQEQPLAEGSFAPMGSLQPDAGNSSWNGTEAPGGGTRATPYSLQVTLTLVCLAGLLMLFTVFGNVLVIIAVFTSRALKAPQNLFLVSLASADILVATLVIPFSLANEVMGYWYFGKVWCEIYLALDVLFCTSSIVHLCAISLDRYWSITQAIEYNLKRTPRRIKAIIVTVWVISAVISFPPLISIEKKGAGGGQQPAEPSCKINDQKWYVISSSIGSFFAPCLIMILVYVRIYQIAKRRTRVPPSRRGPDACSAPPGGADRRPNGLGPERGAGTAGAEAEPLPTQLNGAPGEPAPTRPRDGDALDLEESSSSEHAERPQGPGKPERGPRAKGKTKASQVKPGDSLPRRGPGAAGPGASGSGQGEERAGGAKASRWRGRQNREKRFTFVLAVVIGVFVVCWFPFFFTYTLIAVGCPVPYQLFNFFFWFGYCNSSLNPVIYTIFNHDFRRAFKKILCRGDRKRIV

[20] = target: T2, Dopamine receptor D2 and D3 (Rattus norvegicus) (UniProt P19020+P61169); details: Brain, at 1 mg/kg
T2 sequence (P19020 whole entry, looked up): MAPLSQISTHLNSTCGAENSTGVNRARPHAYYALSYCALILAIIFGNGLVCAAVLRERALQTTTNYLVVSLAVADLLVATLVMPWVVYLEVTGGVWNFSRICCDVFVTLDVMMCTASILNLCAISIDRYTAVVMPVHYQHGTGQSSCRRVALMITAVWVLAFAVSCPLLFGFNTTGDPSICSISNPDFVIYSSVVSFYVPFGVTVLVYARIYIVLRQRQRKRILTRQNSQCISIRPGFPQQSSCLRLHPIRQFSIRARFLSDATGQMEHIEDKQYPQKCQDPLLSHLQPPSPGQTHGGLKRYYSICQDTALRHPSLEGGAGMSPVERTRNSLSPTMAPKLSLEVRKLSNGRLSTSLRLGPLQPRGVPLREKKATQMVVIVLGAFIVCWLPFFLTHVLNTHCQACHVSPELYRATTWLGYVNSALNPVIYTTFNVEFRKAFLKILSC
T2 sequence (P61169 whole entry, looked up): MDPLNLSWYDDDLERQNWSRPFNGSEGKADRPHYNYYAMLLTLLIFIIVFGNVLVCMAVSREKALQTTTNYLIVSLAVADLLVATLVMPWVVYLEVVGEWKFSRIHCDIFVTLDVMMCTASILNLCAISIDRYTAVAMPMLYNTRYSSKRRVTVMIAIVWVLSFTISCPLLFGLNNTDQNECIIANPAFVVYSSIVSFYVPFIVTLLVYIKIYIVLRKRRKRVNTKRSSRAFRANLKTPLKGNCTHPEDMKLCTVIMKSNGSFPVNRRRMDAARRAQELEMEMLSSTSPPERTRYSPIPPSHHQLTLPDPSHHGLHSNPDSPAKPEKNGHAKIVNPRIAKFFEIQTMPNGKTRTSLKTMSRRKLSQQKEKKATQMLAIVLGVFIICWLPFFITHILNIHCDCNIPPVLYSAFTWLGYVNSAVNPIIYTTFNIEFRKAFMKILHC

[21] = target: Adrenergic receptor alpha-2 (Rattus norvegicus) (UniProt P22086+P19328+P22909); details: Brain, at 1 mg/kg
Adrenergic receptor alpha-2 (Rattus norvegicus), sequence (P19328 whole entry, looked up, one chain of several): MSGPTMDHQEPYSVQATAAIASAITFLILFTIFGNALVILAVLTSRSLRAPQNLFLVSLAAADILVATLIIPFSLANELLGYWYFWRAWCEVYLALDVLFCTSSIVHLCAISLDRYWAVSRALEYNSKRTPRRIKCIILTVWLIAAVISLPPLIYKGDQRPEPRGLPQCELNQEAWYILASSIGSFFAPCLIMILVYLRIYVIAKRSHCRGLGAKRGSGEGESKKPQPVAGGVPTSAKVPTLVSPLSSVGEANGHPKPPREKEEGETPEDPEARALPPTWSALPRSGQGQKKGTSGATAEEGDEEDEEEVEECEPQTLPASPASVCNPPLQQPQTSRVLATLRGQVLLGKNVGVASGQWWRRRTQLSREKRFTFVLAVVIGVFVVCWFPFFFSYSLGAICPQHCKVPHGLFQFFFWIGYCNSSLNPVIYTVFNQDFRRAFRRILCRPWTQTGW
Adrenergic receptor alpha-2 (Rattus norvegicus), sequence (P22086 whole entry, looked up, one chain of several): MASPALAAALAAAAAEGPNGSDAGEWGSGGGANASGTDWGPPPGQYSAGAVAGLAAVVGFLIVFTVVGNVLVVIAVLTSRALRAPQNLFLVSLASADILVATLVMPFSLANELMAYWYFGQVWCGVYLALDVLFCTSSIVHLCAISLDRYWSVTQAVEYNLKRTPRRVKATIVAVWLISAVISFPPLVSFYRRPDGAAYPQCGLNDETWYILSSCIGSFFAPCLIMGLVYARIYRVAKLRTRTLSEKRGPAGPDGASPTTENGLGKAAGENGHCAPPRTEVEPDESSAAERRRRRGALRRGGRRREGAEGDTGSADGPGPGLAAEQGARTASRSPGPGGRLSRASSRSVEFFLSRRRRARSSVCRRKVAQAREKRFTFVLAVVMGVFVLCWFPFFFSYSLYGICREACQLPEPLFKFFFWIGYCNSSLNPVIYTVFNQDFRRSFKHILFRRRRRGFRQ

[22] = target: T1, Alpha-2A adrenergic receptor (Rattus norvegicus); details: Brain, at 0.1 mg/kg
[23] = target: T2, Dopamine receptor D2 and D3 (Rattus norvegicus); details: Brain, at 0.2 mg/kg
[24] = target: T2, Dopamine receptor D2 and D3 (Rattus norvegicus); details: Brain, at 0.04 mg/kg
[25] = target: T3, 5-hydroxytryptamine receptor 1A (Rattus norvegicus) (UniProt P19327); details: Brain, at 1 mg/kg
T3 sequence (whole entry): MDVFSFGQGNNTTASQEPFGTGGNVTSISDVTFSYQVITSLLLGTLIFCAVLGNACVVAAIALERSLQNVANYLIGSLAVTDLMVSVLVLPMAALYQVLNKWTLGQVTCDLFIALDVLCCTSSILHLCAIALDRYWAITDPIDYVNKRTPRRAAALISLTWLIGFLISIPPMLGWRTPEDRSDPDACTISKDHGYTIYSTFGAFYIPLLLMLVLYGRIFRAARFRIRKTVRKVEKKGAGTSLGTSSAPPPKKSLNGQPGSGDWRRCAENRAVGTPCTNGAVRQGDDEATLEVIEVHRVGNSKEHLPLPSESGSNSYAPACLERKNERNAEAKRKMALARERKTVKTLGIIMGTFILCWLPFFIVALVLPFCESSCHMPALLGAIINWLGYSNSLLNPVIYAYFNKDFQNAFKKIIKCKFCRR

[26] = target: T2, Dopamine receptor D2 and D3 (Rattus norvegicus); details: Brain, at 0.01 mg/kg

CCCN1CCO[C@@H]2c3cc(O)ccc3CC[C@H]21 [NAXAGOLIDE]
Change (Rattus norvegicus [1]): 30%
Change (Rattus norvegicus [2]): 34%
Change (Rattus norvegicus [3]): -17%
Change (Rattus norvegicus [4]): -30%
Change (Rattus norvegicus [5]): -38%
Change (Rattus norvegicus [6]): -2%
Change (Rattus norvegicus [7]): -19%
Change (Rattus norvegicus [8]): -1%
Change [9]: -95%
Change [10]: -91%
Change [11]: 11%
Change [12]: -42%
Change [13]: -57%
Change [14]: -57%
Change [15]: 31%
Change [16]: -73%
Change [17]: -43%
Change [18]: 22%
Change [19]: 13%
Change [20]: -93%
Change [21]: 30%
Change [22]: 10%
Change [23]: -80%
Change [24]: -39%
Change [25]: -14%
Change [26]: -22%
